From publication PMC7383501 (Diabetes, Obesity & Metabolism, 2020)

How the values were obtained:
[1] = Single-dose study: serum pharmacokinetics of efpeglenatide; type: in vivo, human; conditions: T2D patients, serum ELISA; for tmax: median (min–max)
In short: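 Single s.c. dose (2–100 μg/kg) in T2D patients. Serum concentration–time data were used to derive tmax, terminal t1/2, observed Cmax, AUC(0–last) and AUC(0–inf). Values are geometric mean (%CV of arithmetic mean); tmax is median (min, max). Dose proportionality was explored on log-transformed Cmax and AUC. The PK set comprised dosed patients with sufficient concentration data.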

[2] = Repeated-dose study: serum pharmacokinetics of efpeglenatide; type: in vivo, human; conditions: mean (SD); for Accumulation ratio: AUC0–τ last dose / AUC0–τ first dose; for PTR (peak‐to‐trough ratio): Cmax/Cmin
In short: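 T2D patients on metformin received s.c. doses weekly (168 h interval, eight injections) or monthly (672 h interval, three injections). PK set, grouped by the most recent treatment received. Accumulation ratio was AUC0–τ of the last dose over AUC0–τ of the first dose. Peak-to-trough ratio was Cmax/Cmin. t1/2 was the terminal elimination half-life.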

[3] = system: patients with T2D; test: Single-dose study: pharmacodynamics; type: in vivo, human; conditions: single dose 2–8 μg/kg
In short: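 Pharmacodynamics were assessed from 24-hour glucose profiles, including fasting and postprandial plasma glucose, reported as absolute change from baseline. The PD set comprised all treated patients.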

[4] = system: patients with T2D; test: Repeated-dose study: pharmacodynamics/efficacy; type: in vivo, human
In short: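 Multiple-ascending-dose trial in adults with T2D on stable metformin: s.c. doses weekly (1, 2, 4 mg; 8 weeks) or monthly (8, 12, 16 mg; 9 weeks), placebo 3:1, no titration. Primary endpoint was HbA1c change from baseline to […]. Full analysis set by randomized treatment. LS means came from ANCOVA with cohort as main effect and baseline as covariate. Each dose was tested against placebo within its regimen, two-sided at 5%, unadjusted.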

[5] = system: patients with T2D; test: Single-dose study: safety and tolerability; type: in vivo, human
In short: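 Single ascending s.c. doses of 2–100 μg/kg or placebo (5:1) were given to T2D patients after a 14-day washout of glucose-lowering drugs. Safety assessments covered AE recording, vital signs, 12-lead ECG, clinical laboratory measures and physical examination. The safety set included all patients receiving any study drug.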

[6] = system: patients with T2D; test: Repeated-dose study: safety and tolerability; type: in vivo, human
In short: (§1)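 Adults aged 18–65 with T2D on stable metformin for ≥3 months, HbA1c 7–10%. Randomized 3:1 to s.c. test compound or placebo with no titration, in six cohorts of 12. Doses were 1, 2 or 4 mg weekly for 8 weeks, or 8, 12 or 16 mg monthly for 9 weeks; follow-up to week 13. Assessments covered AEs, vital signs, 12-lead ECG, clinical laboratory measures, immunogenicity and physical examination. Analysed in the safety set by treatment actually received.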

[7] = system: anti-efpeglenatide antibodies; test: Single-dose study: immunogenicity, bridging ELISA; type: in vivo, human; conditions: serum, pre-dose, days 28 and 49, follow-up
In short: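 First-in-patient dose escalation in eight cohorts of six T2D patients: single s.c. injection of 2–100 μg/kg test compound or placebo (5:1). Patients were 18–75 years, BMI 25–40 kg/m², HbA1c 6–10%, with a 14-day washout of glucose-lowering drugs before dosing. Immunogenicity was a secondary objective.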

[8] = system: anti-efpeglenatide antibodies; test: Repeated-dose study: immunogenicity, bridging ELISA; type: in vivo, human; conditions: the four patients with antibodies at baseline
In short: as §1

[9] = system: GLP‐1 receptor; conditions: in vitro; compared with other GLP‐1RAs; cited from earlier work
[10] = system: GLP‐1 receptor; conditions: in vitro; compared with other GLP‐1RAs; cited from earlier work; remark: listed apart in the source
[11] = single s.c. dose 2 μg/kg, geometric mean (%CV)
[12] = single s.c. dose 4 μg/kg, geometric mean (%CV)
[13] = single s.c. dose 8 μg/kg, geometric mean (%CV)
[14] = single s.c. dose 14 μg/kg, geometric mean (%CV)
[15] = single s.c. dose 20 μg/kg, geometric mean (%CV)
[16] = single s.c. dose 40 μg/kg, geometric mean (%CV)
[17] = single s.c. dose 60 μg/kg, geometric mean (%CV)
[18] = single s.c. dose 100 μg/kg, geometric mean (%CV)

With efpeglenatide the “AUC(0–last)” value [1, 11] was 2913 (19) ng h/mL, the Cmax [1, 11] was 10.4 (11) ng/mL and the tmax ([1]; single s.c. dose 2 μg/kg) was 144.00 (72.06–216.76) h. For the same substance, the “AUC(0–inf)” value [1, 12] was 9060 (12) ng h/mL, the “AUC(0–last)” value [1, 12] was 7911 (12) ng h/mL and the Cmax [1, 12] was 25.7 (16) ng/mL. The t1/2 [1, 12] was 144 (10) h, the tmax ([1]; single s.c. dose 4 μg/kg) was 72.06 (72.00–216.80) h and the Cmax [1, 13] was 45.1 (5) ng/mL. For the same substance, the t1/2 [1, 13] was 147 (19) h, the tmax ([1]; single s.c. dose 8 μg/kg) was 72.06 (72.00–144.00) h and the Cmax [1, 14] was 80.3 (28) ng/mL. For the same substance, the t1/2 [1, 14] was 135 (8) h, the tmax ([1]; single s.c. dose 14 μg/kg) was 144.00 (72.00–216.76) h and the Cmax [1, 15] was 102 (6) ng/mL. For the same substance, the t1/2 [1, 15] was 147 (6) h, the tmax ([1]; single s.c. dose 20 μg/kg) was 144.00 (72.00–216.78) h and the Cmax [1, 16] was 202 (14) ng/mL. The t1/2 [1, 16] was 141 (10) h, the tmax ([1]; single s.c. dose 40 μg/kg) was 144.00 (72.00–216.78) h and the Cmax [1, 17] was 349 (13) ng/mL. The t1/2 [1, 17] was 154 (9) h, the tmax ([1]; single s.c. dose 60 μg/kg) was 72.00 (72.00–144.00) h and the Cmax [1, 18] was 643 (12) ng/mL. For the same substance, the t1/2 [1, 18] was 180 (12) h, the tmax ([1]; single s.c. dose 100 μg/kg) was 72.00 (72.00–216.90) h and the Accumulation ratio ([2]; 1 mg once weekly s.c., τ 168 h) was 3.49 (2.16). For the same substance, the “PTR (peak‐to‐trough ratio)” value ([2]; 1 mg once weekly s.c.) was 1.40 (0.49), the Accumulation ratio ([2]; 2 mg once weekly s.c., τ 168 h) was 3.51 (0.68) and the “PTR (peak‐to‐trough ratio)” value ([2]; 2 mg once weekly s.c.) was 1.42 (0.21). For the same substance, the Accumulation ratio ([2]; 4 mg once weekly s.c., τ 168 h) was 3.71 (1.87), the “PTR (peak‐to‐trough ratio)” value ([2]; 4 mg once weekly s.c.) was 1.32 (0.12) and the Accumulation ratio ([2]; 8 mg once monthly s.c., τ 672 h) was 1.07 (0.10). The “PTR (peak‐to‐trough ratio)” value ([2]; 8 mg once monthly s.c.) was 10.35 (7.28), the “PTR (peak‐to‐trough ratio)” value ([2]; 12 mg once monthly s.c.) was 5.86 (1.10) and the “PTR (peak‐to‐trough ratio)” value ([2]; 16 mg once monthly s.c.) was 12.94 (7.55). The “changes in PPG” value [3] was “No notable changes”, the “reductions in FPG from baseline over 2 weeks” value ([3]; compared with the higher doses, data not shown) was “smaller than those observed for the higher doses” and the “LS mean change in HbA1c compared with placebo” value (shortened to “LS mean change in HbA1c”) ([4]; 8 mg once monthly, day 57, P = 0.006) was “statistically significant LS mean decreases”. For the same substance, the “LS mean change in HbA1c” value ([4]; 12 mg once monthly, day 57, P = 0.015) was “statistically significant LS mean decreases”, the “LS mean change in HbA1c” value ([4]; 16 mg once monthly, day 57) was “not statistically significant” and the “LS mean change in HbA1c” value ([4]; all once‐monthly dose groups (8, 12, 16 mg), day 29, P ≤0.047 for all, ANCOVA) was “significant decreases”. The “LS mean change in HbA1c” value ([4]; each once‐weekly dose group (1, 2, 4 mg), day 29, P ≤0.003 for all, ANCOVA) was “Significant decreases”, the “LS mean change in HbA1c” value ([4]; each once‐weekly dose group (1, 2, 4 mg), day 57, P ≤0.021 for all, ANCOVA) was “Significant decreases” and the “deaths or serious AEs” value [5] was “no deaths or serious AEs”. The “arrhythmia or ECG changes due to QTc prolongation or conduction disorders” value ([5]; 12‐lead ECG) was “no signs of arrhythmia or ECG changes”, the “hypoglycaemia or pancreatitis reported as AEs” value ([5]; any treatment group) was “No incidences” and the dose-escalation stopping criteria ([6]; 16 mg once monthly cohort, more than three patients with moderate vomiting) was “reached the predefined stopping criteria for dose escalation”. The pancreatic injury ([6]; any patient receiving efpeglenatide, repeated-dose study) was “no cases of pancreatic injury”, the “haematological, serum chemistry or urine analysis variables” value ([6]; any treatment group, repeated-dose study) was “no significant change from baseline” and the “development of anti‐efpeglenatide antibodies” value [7] was “No patient”. For the same substance, the “treatment‐emergent or treatment‐induced antibodies” value [8] was “none”, the “dissociation from the GLP‐1 receptor” value [9] was “faster dissociation” and the receptor internalization [10] was “reduced receptor internalization”.
